Experimental data as given in ChEMBL document CHEMBL5055621, “Synthesis and Characterization of the Novel Rodent-Active and CNS-Penetrant P2X7 Receptor Antagonist Lu AF27139” (J Med Chem, 2021).

Tests used:
[1] = Free plasma concentration in rat at 3 mg/kg, po after 2 hrs by ex vivo equilibrium dialysis; format: ADME, organism-based
Method in brief: (§1)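 Male Sprague–Dawley rats were dosed orally at 1–100 mg/kg, and total plasma concentration was measured at 1 and 2 h. This was multiplied by fraction unbound from ex vivo equilibrium dialysis; mean ± SEM, n = 3 animals.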

Rattus norvegicus = assay: Reduction in LPS/BzATP-induced IL-1beta release in icv dosed Sprague-Dawley rat frontal cortex assessed as minimal effective dose pretreated 1 hr before BzATP stimulus; format: functional; settings: read-out: MED
Method in brief: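 Rats and mice with frontal cortex microdialysis probes and a lateral ventricle cannula received icv LPS (rat 3 μg/5 μL; mouse 0.1 μg/3 μL), and 1 h later oral compound in 20% HP-β-cyclodextrin. BzATP icv (rat 50 μg; mouse 5 μg) followed 1 h later.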

P2X purinoceptor 7 [2] = biological target: T1, P2X purinoceptor 7 (Homo sapiens, UniProt Q99572); assay: Displacement of [3H]-A-804598 from human P2X7 receptor expressed in HEK293 cell membrane by in vitro binding assay; format: cell membranes
T1 sequence (Q99572 whole entry): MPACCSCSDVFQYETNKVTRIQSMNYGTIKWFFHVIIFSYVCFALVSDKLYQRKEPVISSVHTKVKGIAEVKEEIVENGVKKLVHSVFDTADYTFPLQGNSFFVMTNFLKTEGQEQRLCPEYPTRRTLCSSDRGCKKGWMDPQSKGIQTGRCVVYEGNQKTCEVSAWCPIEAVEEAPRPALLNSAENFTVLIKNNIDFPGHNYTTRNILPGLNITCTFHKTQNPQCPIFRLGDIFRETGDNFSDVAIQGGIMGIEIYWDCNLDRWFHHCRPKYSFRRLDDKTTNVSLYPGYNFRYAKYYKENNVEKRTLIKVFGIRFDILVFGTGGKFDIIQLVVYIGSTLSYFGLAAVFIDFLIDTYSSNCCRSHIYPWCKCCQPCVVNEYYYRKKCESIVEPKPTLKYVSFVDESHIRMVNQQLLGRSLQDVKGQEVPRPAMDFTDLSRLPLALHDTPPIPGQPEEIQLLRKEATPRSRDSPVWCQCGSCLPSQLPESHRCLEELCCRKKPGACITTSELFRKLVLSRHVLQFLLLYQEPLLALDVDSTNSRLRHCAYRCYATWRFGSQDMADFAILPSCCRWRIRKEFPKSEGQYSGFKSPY

[3] = Volume of distribution at steady state in rat at 1 mg/kg, iv and 2 mg/kg, po; format: ADME, organism-based; settings: in vivo
Method in brief: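 Plasma concentration–time profiles were obtained in rats after an iv dose of 1 mg/kg and a po dose of 2 mg/kg. Parameters were estimated by noncompartmental analysis. In vivo work used male Sprague–Dawley rats of 150−200 g unless noted otherwise.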

[4] = Free plasma concentration in rat at 3 mg/kg, po after 1 hr by ex vivo equilibrium dialysis; format: ADME, organism-based; method in brief: as §1
[5] = Free plasma concentration in rat at 10 mg/kg, po after 1 hr by ex vivo equilibrium dialysis; format: ADME, organism-based; method in brief: as §1
[6] = Cmax in female mouse at 100 mg/kg, po administered as single dose; settings: in vivo
Cytochrome P450 2C19 = Cytochrome P450 2C19 (Homo sapiens, UniProt P33261); assay: Time dependent inhibition of CYP2C19 (unknown origin) upto 25 uM; format: ADME
in vitro [7] = settings: rat, liver microsomes
Mus musculus = assay: Toxicity in C57BL/6NCrl mouse assessed as histological changes up to 100 mg/kg, po bid by 14 days exploratory toxicology study; format: organism-based; settings: in vivo, 336 h, time 14 day
Method in brief: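 Exploratory 14-day repeat oral toxicity study in mice with dosing twice daily (bid) up to 100 mg/kg. Endpoints were macroscopic pathology, histology and hematology.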

in vitro [8] = settings: human, liver microsomes
[9] = Inhibition of BzATP-induced current in rat primary microglia cells measured after repeated BzATP treatment at -60 mV at 10 nM by whole cell patch clamp assay relative to control; format: functional
Method in brief: (§2)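 Rat primary microglia were whole-cell patch-clamped at −60 mV (external pH 7.4 with 1.8 mM CaCl2; CsCl/EGTA internal pH 7.2). Currents came from 10 s applications of 300 μM BzATP, applied repeatedly. Compound was applied by gravity via capillary for 60 s, and inhibition was taken relative to the control response.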

[10] = Apparent permeability across apical to basolateral side in MDCK-MDR1 cells by LC-MS/MS analysis; settings: dog
[11] = Free plasma concentration in rat at 10 mg/kg, po after 2 hrs by ex vivo equilibrium dialysis; format: ADME, organism-based; method in brief: as §1
[12] = Inhibition of BzATP-induced current in rat primary microglia cells measured after repeated BzATP treatment at -60 mV at 100 nM by whole cell patch clamp assay relative to control; format: functional; method in brief: as §2
[13] = biological target: Sodium channel protein type 5 subunit alpha (Homo sapiens, UniProt Q14524); assay: Inhibition of human Nav1.5 at 10 uM
Method in brief: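 Human Nav1.5, Cav1.2 and KCNQ1/minK channels were tested at 10 μM.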

[14] = AUC (0 to 8 hr) in male rat at 150 mg/kg, po after 7 days; format: ADME, organism-based; design: time 7 day, dose 150 mg/kg, route po; settings: in vivo
Method in brief: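 Oral dosing in male Sprague-Dawley rats (150−200 g, 7-day acclimation, standard housing) in a 7-day exploratory toxicology study.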

P2X purinoceptor 7 [15] = biological target: T2, P2X purinoceptor 7 (Mus musculus, UniProt Q9Z1M0); assay: Antagonist activity at mouse P2X7 receptor expressed in HEK293 cells assessed as inhibition of BzATP-induced calcium-flux measured after 60 mins by FLIPR analysis; format: cell-based
T2 sequence (Q9Z1M0 whole entry): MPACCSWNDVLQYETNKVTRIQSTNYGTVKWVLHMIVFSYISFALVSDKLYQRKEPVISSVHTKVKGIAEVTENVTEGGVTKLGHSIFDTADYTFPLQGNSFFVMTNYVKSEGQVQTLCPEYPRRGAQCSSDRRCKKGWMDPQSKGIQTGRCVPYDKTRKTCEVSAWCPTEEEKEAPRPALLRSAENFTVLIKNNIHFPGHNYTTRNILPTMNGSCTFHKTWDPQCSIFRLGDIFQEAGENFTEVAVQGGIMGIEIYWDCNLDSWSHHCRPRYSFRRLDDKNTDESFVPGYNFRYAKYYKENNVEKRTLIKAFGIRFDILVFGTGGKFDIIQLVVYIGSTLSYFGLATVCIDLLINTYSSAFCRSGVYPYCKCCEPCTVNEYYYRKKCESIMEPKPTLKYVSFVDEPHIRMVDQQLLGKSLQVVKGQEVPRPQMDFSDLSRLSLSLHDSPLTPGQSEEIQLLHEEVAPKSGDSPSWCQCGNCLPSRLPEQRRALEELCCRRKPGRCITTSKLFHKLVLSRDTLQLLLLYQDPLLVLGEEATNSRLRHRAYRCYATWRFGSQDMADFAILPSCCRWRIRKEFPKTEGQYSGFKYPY
Method in brief: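 Stable rat or mouse P2X7 HEK293 cells in HBSS/20 mM HEPES/2.5 mM probenecid/0.05% BSA, pH 7.4, were loaded with Fluo-4 NW (37 °C 30 min, RT 30 min). After 30 min at RT, calcium fluorescence was read by FLIPR; n ≥ 3.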

Sequence of Sodium channel protein type 5 subunit alpha (Q14524 whole entry): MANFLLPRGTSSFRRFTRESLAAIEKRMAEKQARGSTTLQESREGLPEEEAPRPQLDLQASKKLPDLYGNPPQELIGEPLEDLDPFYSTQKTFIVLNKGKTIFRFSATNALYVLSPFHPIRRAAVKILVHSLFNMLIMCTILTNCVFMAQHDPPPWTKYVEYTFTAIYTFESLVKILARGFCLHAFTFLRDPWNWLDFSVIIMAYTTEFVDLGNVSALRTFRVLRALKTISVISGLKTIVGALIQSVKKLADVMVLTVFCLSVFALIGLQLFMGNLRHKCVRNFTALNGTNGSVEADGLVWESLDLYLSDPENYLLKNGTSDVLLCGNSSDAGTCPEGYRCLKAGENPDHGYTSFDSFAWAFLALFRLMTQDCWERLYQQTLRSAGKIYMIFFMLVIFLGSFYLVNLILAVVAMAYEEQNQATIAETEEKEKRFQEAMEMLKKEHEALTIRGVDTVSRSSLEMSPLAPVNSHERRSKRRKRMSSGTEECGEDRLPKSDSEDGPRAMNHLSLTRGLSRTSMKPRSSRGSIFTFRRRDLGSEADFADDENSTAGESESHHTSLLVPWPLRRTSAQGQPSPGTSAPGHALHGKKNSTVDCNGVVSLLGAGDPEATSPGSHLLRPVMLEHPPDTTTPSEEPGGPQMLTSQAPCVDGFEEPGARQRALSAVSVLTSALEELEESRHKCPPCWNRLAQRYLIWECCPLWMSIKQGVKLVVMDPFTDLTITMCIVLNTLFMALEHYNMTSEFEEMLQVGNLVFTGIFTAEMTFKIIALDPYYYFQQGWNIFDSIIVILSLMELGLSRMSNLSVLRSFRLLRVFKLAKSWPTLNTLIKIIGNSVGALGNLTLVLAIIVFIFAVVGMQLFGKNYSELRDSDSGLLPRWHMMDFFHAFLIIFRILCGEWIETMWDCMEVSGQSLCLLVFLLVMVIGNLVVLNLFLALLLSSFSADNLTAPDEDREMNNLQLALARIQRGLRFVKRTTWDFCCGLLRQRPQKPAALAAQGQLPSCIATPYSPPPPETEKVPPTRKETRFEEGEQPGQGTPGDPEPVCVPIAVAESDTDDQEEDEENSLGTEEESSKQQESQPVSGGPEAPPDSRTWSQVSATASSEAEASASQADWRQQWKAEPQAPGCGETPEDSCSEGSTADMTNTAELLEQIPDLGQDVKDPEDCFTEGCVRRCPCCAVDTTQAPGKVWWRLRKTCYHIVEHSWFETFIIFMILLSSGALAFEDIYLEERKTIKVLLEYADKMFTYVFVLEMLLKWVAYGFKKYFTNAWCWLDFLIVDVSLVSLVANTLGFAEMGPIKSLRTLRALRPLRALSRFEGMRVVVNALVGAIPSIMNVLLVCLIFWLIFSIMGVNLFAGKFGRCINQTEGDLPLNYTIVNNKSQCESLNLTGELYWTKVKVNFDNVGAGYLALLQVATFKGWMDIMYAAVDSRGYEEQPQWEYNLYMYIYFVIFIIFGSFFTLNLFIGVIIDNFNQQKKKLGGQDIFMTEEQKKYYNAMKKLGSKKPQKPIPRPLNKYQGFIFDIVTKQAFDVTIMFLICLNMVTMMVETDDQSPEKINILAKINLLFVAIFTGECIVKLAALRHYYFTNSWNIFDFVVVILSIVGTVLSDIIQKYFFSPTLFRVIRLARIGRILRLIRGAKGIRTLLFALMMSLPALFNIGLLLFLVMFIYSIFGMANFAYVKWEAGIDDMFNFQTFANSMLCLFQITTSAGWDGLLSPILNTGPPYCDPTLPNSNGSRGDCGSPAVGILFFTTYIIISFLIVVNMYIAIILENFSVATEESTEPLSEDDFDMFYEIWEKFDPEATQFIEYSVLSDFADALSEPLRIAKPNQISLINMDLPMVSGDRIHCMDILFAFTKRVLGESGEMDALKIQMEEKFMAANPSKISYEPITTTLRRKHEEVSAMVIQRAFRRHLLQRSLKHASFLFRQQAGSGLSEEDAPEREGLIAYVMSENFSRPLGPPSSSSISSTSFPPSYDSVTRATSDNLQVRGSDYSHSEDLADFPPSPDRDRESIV
Sequence of Cytochrome P450 2C19 (P33261 whole entry): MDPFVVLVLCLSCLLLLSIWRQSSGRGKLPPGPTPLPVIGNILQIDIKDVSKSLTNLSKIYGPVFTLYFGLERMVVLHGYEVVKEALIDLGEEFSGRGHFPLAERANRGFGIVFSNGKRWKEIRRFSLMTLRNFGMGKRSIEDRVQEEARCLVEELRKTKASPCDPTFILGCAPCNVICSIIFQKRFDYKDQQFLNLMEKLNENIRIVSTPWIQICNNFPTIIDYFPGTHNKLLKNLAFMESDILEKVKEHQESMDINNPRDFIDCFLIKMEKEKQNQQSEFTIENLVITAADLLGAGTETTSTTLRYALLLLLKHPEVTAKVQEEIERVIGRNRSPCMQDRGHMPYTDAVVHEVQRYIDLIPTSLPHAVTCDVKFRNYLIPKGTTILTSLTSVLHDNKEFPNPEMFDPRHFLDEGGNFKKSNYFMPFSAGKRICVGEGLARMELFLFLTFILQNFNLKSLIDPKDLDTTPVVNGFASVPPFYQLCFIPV

Cp(f) [1]: 91.4 nM
Ki (P2X purinoceptor 7 [2]): 55 nM
Vdss [3]: 0.95 L/kg
Cp(f) [4]: 71.2 nM
Cp(f) [5]: 381 nM
Cmax [6]: 140000 nM
TDI (Cytochrome P450 2C19): Not Active
CLint scaled at 1 h, 1 µM (in vitro [7]): 85 mL/min/kg
CLint scaled at 1 h, 1 µM (in vitro [8]): 43.3 mL/min/kg
Papp A:B [10]: 15 ×10⁻⁶ cm/s
Cp(f) [11]: 164 nM
AUC at 168 h [14]: 210 µM·h
IC50 (P2X purinoceptor 7 [15]): 22 nM
SMILES: O=C(NC[C@H](c1ccc(Cl)cc1)N1CCOCC1)c1sc(-c2ncccn2)nc1C(F)(F)F
minimal effective dose (Rattus norvegicus): 3 mg/kg
Activity (Mus musculus): Non-Toxic
inhibition at 0.01 µM [9]: 31%
inhibition at 0.1 µM [12]: 80%
inhibition (INH) [13]: Not Active
